TAAR1 antag – antagonists of human TAAR1; Q96RJ0; CHO RD-HGA16 TAAR1, Fluo-8 calcium fluorescence, antagonist; inhibition, % at 3 µM; hit rate 1.5% among 360,000; AID 624466;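 active = inhibition above a per-plate cutoff, the mean inhibition of test compounds on that plate plus 3 SD, cut at about 49% in these data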;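 also: 0% = DMSO plus EC80 beta-PEA response and 100% = DMSO alone without agonist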
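Assay system: CHO-derived RD-HGA16 cells stably expressing human TAAR1 plus Gα16. Timing: 140 s kinetic read after compound, 140 s after agonist. Technique: kinetic Fluo-8 calcium fluorescence measurement. Measure: % inhibition of agonist calcium response.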
OX1R antag-1 – OX1R (human) antagonism; O43613; OX1R-expressing cells, FRET antagonist read-out; inhibition, % at 6.6 µM; hit rate 1.8% among 330,000; AID 485270; in the data active = inhibition mostly above about 38%, no sharp cut-off; inactive = mostly below about 40%;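 also: 0% = agonist challenge alone and 100% = reference antagonist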
Target sequence (O43613 whole entry, looked up): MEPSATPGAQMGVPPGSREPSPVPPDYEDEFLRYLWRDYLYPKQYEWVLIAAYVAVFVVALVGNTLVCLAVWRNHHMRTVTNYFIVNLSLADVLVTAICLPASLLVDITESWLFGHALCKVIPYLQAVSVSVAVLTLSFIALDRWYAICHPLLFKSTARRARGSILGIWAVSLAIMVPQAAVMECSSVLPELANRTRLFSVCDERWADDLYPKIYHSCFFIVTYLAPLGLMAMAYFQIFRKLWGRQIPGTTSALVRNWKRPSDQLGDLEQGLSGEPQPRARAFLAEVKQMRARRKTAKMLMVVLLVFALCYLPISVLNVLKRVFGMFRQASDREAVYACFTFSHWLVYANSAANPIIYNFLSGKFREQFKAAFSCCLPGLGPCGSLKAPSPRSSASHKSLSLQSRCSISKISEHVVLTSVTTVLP
OX1R antag-2 – blocks the human orexin 1 receptor; O43613; CHO/OX1R cells, Fluo-8 calcium fluorescence, orexin A; inhibition, % at 5 µM; hit rate 0.43% among 330,000; AID 434989;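 active = inhibition above its plate's threshold, mean inhibition of all tested compounds on the plate plus 3 SD, cut at about 37% in these data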;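 also: 0% = orexin A challenge wells and 100% = SB-334867-A antagonist wells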
CHO parental Ca – signal in parental CHO cells, OX1R antagonist counter-screen | parental CHO-K1, ATP-induced calcium, Fluo-8 fluorescence | inhibition, % at 5.6 µM | hit rate 0.63% among 330,000;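 active = inhibition above that plate's mean sample inhibition plus 3 SD, cut at about 26% in these data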;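 also: 0% = ATP-challenged DMSO wells and 100% = DMSO wells without ATP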
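Assay system: parental CHO cells; Read-out basis: percent inhibition of ATP-evoked calcium rise, normalized to controls; Benchmarks: ATP and no-ATP DMSO wells; Compound dosing: single nominal dose of 5.6 µM per compound; Signal: Fluo-8 calcium dye fluorescence; Also added: ATP as calcium-mobilizing challenge; Repeats: singlicate.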
TAAR1 agonist – human TAAR1 agonism; Q96RJ0; CHO RD-HGA16 TAAR1, Fluo-8 calcium fluorescence; vehicle wells 0%, saturating PEA agonist 100%; activation, % at 3 µM; hit rate 0.99% among 360,000; AID 624467;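 active = activation above the mean activation of all test compounds in the run plus 3 SD, cut at about 38% in these data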
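Test system: RD-HGA16 (CHO) cells co-expressing Gα16 and hTAAR1 | Doses: Single dose, 3 µM | Schedule: 17-24 h seeding, 75 min 37 °C dye, 30 min RT | Evaluation: % activation from peak over basal fluorescence ratio, DMSO-to-PEA scaled | Technique: Kinetic Fluo-8 calcium fluorescence | Benchmarks: Low control DMSO, high control PEA (EC100)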
* hit, by the source's call; / = no result given. An excerpt weighted towards active compounds, which were near 4% of everything screened.

SMILES	TAAR1 antag	OX1R antag-1	OX1R antag-2	CHO parental Ca	TAAR1 agonist
Cc1cccc(N2CCN(C(=O)c3ccccn3)CC2C)c1 (stereo not drawn)	-11.7	12.0	-4.8	-6.3	0.8
COc1cccc(Cn2cccc(NC(=O)Nc3ccc(C#N)cc3)c2=O)c1	53.4*	31.9	52.4*	47.3*	7.7
CCCCCCCCN1C(=O)[C@@H](CC(=O)N2CCN(C(=O)c3ccco3)CC2)C[C@@]2(C(=O)OC)C1=C[C@H](C1CCCC1)O[C@@H]2C	-1.4	/	/	/	-1.9
Nc1ccc(C(=O)OCC(=O)N2CCOCC2)cc1[N+](=O)[O-]	2.2	49.4*	5.8	2.8	7.7
NC(=O)c1ccc(SCC(=O)OCC(=O)N2CCCC2=O)c([N+](=O)[O-])c1	-16.5	66.6*	-7.7	-3.7	0.8
CCOC(=O)c1c(S(=O)(=O)Nc2ccccc2OCC)c(C)n(C)c1C	-20.8	16.7	5.2	-4.7	1.6
CSc1nc(C)cc(OCCNS(=O)(=O)c2cc(C)ccc2C)n1	-1.6	70.7*	0.7	-13.8	1.0
CCCNC(=O)c1cc2c(c(-c3cccc(-c4cc5ccccc5o4)c3)n1)[C@@H](CCO)N(C(=O)NC(C)C)C2	41.6	/	/	/	4.4
CC[C@]12c3[nH]c4ccccc4c3CCN1C(=O)C(CC(=O)NCc1cccc(C(F)(F)F)c1)C[C@@H]2C(=O)N1CCN(C(=O)c2ccco2)CC1 (stereo partly drawn)	-11.6	0.6	-22.0	-32.9	3.8
Cc1occc1-c1nnc(SCC(=O)Nc2nc(C(C)(C)C)cs2)o1	18.0	25.0	13.1	36.1*	21.5
CC(=O)c1sc2nc(C)c3c(c2c1N)CCCC3	-17.2	50.2*	-32.4	-17.7	-0.2
O=C(CSc1ccccc1F)NCC(c1cccs1)N1CCOCC1 (stereo not drawn)	9.4	-2.5	-1.0	-16.8	2.2
O=c1c([N+](=O)[O-])cccn1Cc1cccc(Br)c1	7.6	/	/	/	1.5
CCOc1ccc(-c2nn3c(-c4ccccc4)nnc3s2)cc1	27.7	64.4*	-0.9	-14.1	11.6
Cc1cccc(NC(=O)c2cccc(NC(=O)c3ccco3)c2)c1C	-2.6	1.7	-30.3	0.2	0.8
O=C(Nc1ccc(Cl)c(Cl)c1)O/N=C/c1ccncc1	-2.3	44.5	27.3	31.0*	18.7
CC(=O)NCCC(=O)Nc1ncc(S(=O)(=O)c2ccc([N+](=O)[O-])cc2)s1	-10.9	66.0*	-16.1	-6.8	2.8
C=CCN1[C@@H](C)[C@H](c2ccccc2)Oc2cccc(NCC(C)C)c2S1(=O)=O	-21.6	/	/	/	1.5
O=C(Nc1cccc(-n2cnnn2)c1)c1cc(Cl)nc(Cl)c1	29.5	0.6	-11.6	-5.6	48.8*
CCOC(=O)COn1c(=O)c(-c2ccc(OC)cc2)[n+]([O-])c2ccccc21	-16.1	45.9*	-21.7	-16.4	2.2
CN(C)c1ccc(/C=N/N(CCO)C2=NS(=O)(=O)c3ccccc32)cc1	6.4	14.3	47.5*	52.6*	2.3
C#CCNC(=O)C1=C[C@@H](c2csc3ccccc23)C[C@@H](OCc2ccc(CO)cc2)O1	53.7*	16.1	-5.8	-7.3	20.0
CCN(C(=O)COC(=O)CSc1ccc(C(N)=O)cc1[N+](=O)[O-])C1CCCCC1	-2.2	49.0	-22.9	-9.0	4.9
O=C(OCC(=O)N1CCCC1)c1ccc(Cl)c([N+](=O)[O-])c1	-4.4	65.0*	0.7	-2.0	0.9
O=C(Nc1cccc(S(=O)(=O)N2CCCCC2)c1)C1CCCN1S(=O)(=O)c1ccccc1F (stereo not drawn)	16.8	27.9*	25.4	-12.3	1.9
SMILES	TAAR1 antag	OX1R antag-1	OX1R antag-2	CHO parental Ca	TAAR1 agonist
COc1ccc(C(=O)NCC(=O)NCC(=O)OCc2ccc(Br)cc2)cc1	-34.6	24.5	-30.6	-17.0	-0.8
OC(CN1CCOCC1)(c1ccccc1)c1ccccn1 (stereo not drawn)	13.0	5.5	-1.7	-8.1	1.8
ClC(=C\c1ccccc1)/C=N/N1CCN(c2ccccn2)CC1	23.6	-1.6	-22.7	-17.9	8.8
O=C1c2ccccc2-c2onc3ccc(NCc4ccco4)c1c23	/	81.6*	62.3*	36.8	/
CC(=O)c1c(-c2ccccc2)c2cc(Cl)ccc2[nH]c1=O	2.4	66.7*	2.2	-18.8	14.2
COc1ccc(C(=O)NCc2nnc(SCC(=O)NCCc3ccccc3)o2)cc1	0.9	2.6	-14.5	-8.2	1.3
C=CCN1C[C@H](COC(=O)c2ccc(C)c(C)c2)Oc2cccc(F)c2S1(=O)=O	27.6	/	/	/	1.0
O=S(=O)(NCc1ccc2c(c1)OCO2)c1ccc2c(c1)oc1ccccc12	6.3	44.0*	18.8	-8.9	0.3
CN(CC(=O)Nc1ccc(Cl)c(C(F)(F)F)c1)C(=O)COc1cccc2cccnc12	-17.4	/	/	/	12.7
COc1cc(OC)c(OC)cc1/C=N/NC(=O)c1cc(-c2cccn2C)n[nH]1	9.8	58.7*	-0.3	-14.0	10.4
CCN(CC(=O)Nc1ccccc1-c1ccccc1)Cc1nc2ccccc2c(=O)[nH]1	4.8	66.5*	-10.0	-24.1	1.3
CCOC(=O)c1sc(NC(=O)c2ccco2)nc1C	-7.8	14.0	-9.1	-11.4	9.0
Cc1ccc(C)c(Nc2ccc3nonc3c2[N+](=O)[O-])c1	-2.5	/	/	/	2.0
O=C(CN(c1cccc(C(F)(F)F)c1)S(=O)(=O)c1ccc(Cl)c([N+](=O)[O-])c1)NCc1ccccc1	10.0	20.4	21.5	17.0	-1.0
O=C1OC2(c3ccccc31)c1cc(I)c(O)c(I)c1Oc1c2cc(I)c(O)c1I	/	91.4*	106.3*	94.1*	/
CCOC(=O)N1CCN(C(=O)C2CCN(C(=O)c3ccccc3C)CC2)CC1	17.7	/	/	/	65.5*
O=C(CSc1cccc[n+]1[O-])Nc1cc(Cl)ccc1[N+](=O)[O-]	-16.8	38.3*	2.9	4.2	2.4
Cc1cc(C)cc(-n2c(C)cc(C(=O)CSc3nnnn3C)c2C)c1	43.9	10.3	0.8	4.6	38.4*
O=C(Nc1cccc(S(=O)(=O)N2CCOCC2)c1)c1cc(S(=O)(=O)N2CCOCC2)c(Cl)cc1Cl	76.2*	/	/	/	32.0
O=C(Nc1nc2ccccc2s1)c1cccc(S(=O)(=O)N2CCc3ccccc32)c1	-34.6	65.9	-3.8	2.9	-2.0
COC(=O)C1=C(C)N(C)C(=NCc2cc(OC)c(OC)c(OC)c2)NC1c1ccc(Cl)cc1 (stereo not drawn)	-3.0	/	/	/	0.8
CC(C)(C)c1ccc(OCc2ccc(C(=O)NCc3cccnc3)o2)cc1	52.8*	7.6	20.5	36.6*	15.9
CCCCOc1ccc(C(=O)NCC(=O)NCC(c2ccc(F)cc2)N2CCOCC2)cc1 (stereo not drawn)	0.8	6.1	-9.3	-24.3	-1.7
NC(=O)c1ccsc1NC(=O)CSc1ccccc1F	-1.4	13.8	5.5	-5.3	4.5
COCCOc1nc2c(c(=O)n(C)c(=O)n2C)n1Cc1cccc(OC)c1	6.8	5.3	-6.8	44.8*	3.0
CCCN1CCCCC(NC(=O)c2ccc(C)cc2C)C1=O (stereo not drawn)	-8.5	/	/	/	3.7
Cc1ccsc1CNCc1cc(Cl)ccc1O	7.8	8.0	-8.0	-16.8	21.3
O=c1c2ccccc2nc(COc2ccccc2)n1/N=C/c1cn[nH]c1-c1ccccc1	55.1*	27.9	-17.9	-18.5	8.7

Screening data (PubChem)
